Laboratory results taken from ChEMBL document CHEMBL1914368, “Imidazo[1,5-a]quinoxalines as irreversible BTK inhibitors for the treatment of rheumatoid arthritis” (Bioorg Med Chem Lett, 2011).
Activity calls are given as the source filed them. The calls are words filed in the database; no cut-off is given here.

How the values were obtained:
[1] = target: Angiopoietin-1 receptor (Homo sapiens) (UniProt Q02763); experiment: Inhibition of TEK relative to control; details: concentration not given here
[2] = target: Tyrosine-protein kinase Mer (Homo sapiens) (UniProt Q12866); experiment: Inhibition of MERTK relative to control; details: concentration not given here
[3] = target: T1, Aryl hydrocarbon receptor (Mus musculus, UniProt P30561); experiment: Agonist activity at Ah receptor in genetically engineered mouse cells expressing firefly luciferase gene by CALUX transactivational assay; type: functional
T1 sequence (P30561 whole entry): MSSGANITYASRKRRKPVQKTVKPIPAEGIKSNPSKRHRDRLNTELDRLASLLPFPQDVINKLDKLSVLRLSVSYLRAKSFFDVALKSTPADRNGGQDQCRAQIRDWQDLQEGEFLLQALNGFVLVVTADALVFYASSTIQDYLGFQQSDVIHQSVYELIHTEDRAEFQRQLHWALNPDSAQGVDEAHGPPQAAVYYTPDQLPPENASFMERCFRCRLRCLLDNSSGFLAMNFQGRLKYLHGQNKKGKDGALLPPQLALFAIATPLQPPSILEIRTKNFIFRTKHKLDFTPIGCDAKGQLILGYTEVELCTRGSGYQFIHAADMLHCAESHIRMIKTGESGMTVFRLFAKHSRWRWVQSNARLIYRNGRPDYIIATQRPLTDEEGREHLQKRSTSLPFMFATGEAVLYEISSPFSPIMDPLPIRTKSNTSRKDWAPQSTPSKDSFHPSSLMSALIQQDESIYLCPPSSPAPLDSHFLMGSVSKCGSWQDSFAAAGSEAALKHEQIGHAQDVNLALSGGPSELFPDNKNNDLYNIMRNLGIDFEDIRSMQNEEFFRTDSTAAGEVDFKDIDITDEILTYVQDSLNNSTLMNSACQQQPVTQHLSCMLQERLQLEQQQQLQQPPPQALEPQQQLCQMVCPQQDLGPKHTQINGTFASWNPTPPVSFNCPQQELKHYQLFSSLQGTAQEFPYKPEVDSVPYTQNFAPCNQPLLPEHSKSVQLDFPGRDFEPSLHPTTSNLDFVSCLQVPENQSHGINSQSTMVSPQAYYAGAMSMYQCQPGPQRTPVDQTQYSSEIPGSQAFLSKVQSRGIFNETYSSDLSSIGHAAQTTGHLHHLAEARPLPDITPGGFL

[4] = target: Serine/threonine-protein kinase TBK1 (Homo sapiens) (UniProt Q9UHD2); experiment: Inhibition of TBK1 relative to control; details: concentration not given here
[5] = AUC (0 to infinity) in mouse at 2 mg/kg, iv; type: ADME, organism-based; design: time infinity, dose 2 mg/kg, route intravenous; details: plasma
[6] = target: RAF proto-oncogene serine/threonine-protein kinase (Homo sapiens) (UniProt P04049); experiment: Inhibition of RAF1 relative to control; details: concentration not given here
[7] = target: High affinity nerve growth factor receptor (Homo sapiens) (UniProt P04629); experiment: Inhibition of NTRK1 relative to control; details: concentration not given here
[8] = target: Tyrosine-protein kinase JAK3 (Homo sapiens) (UniProt P52333); experiment: Inhibition of JAK3 relative to control; details: concentration not given here
[9] = target: RAC-alpha serine/threonine-protein kinase (Homo sapiens) (UniProt P31749); experiment: Inhibition of AKT1 relative to control; details: concentration not given here
[10] = Half life in mouse at 10 mg/kg, po; type: ADME, organism-based; design: dose 10 mg/kg, route oral; details: in vivo
Mus musculus [11] = experiment: Antiarthritic activity in DBA/1 JBomTac mouse collagen-induced arthritis model assessed as inhibition of disease progression at 3 mg/kg, po qd measured on day 5 to 22; type: functional, organism-based; design: dose 3 mg/kg
Summary of the method: (§1)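 Semi-therapeutic collagen-induced arthritis model. Blinded paw scoring used a 0–4 scale, reported as mean and SEM. Comparison to vehicle used Student's t-test, P <0.05.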

[12] = target: Mitogen-activated protein kinase 3 (Homo sapiens) (UniProt P27361); experiment: Inhibition of MAPK3 relative to control; details: concentration not given here
[13] = target: T2, Tyrosine-protein kinase BTK (Homo sapiens, UniProt Q06187); experiment: Inhibition of BTK autophosphorylation at PY223 in human Ramos B cells after 20 mins by Western blot analysis; type: cell-based
[14] = target: Tyrosine-protein kinase ITK/TSK (Homo sapiens) (UniProt Q08881); experiment: Inhibition of ITK relative to control; details: concentration not given here
[15] = target: Tyrosine-protein kinase ABL2 (Homo sapiens) (UniProt P42684); experiment: Inhibition of ABL2 relative to control; details: concentration not given here
[16] = target: Glycogen synthase kinase-3 alpha (Homo sapiens) (UniProt P49840); experiment: Inhibition of GSK3A relative to control; details: concentration not given here
[17] = target: Ribosomal protein S6 kinase alpha-1 (Homo sapiens) (UniProt Q15418); experiment: Inhibition of RSK1 relative to control; details: concentration not given here
[18] = target: Tyrosine-protein kinase Blk (Homo sapiens, UniProt P51451); experiment: Inhibition of BLK relative to control
Mus musculus [19] = experiment: Antiarthritic activity in DBA/1 JBomTac mouse collagen-induced arthritis model assessed as inhibition of disease progression at 1 mg/kg, po qd measured on day 19 to 22; type: functional, organism-based; design: dose 1 mg/kg; summary of the method: as §1
[20] = target: Tyrosine-protein kinase HCK (Homo sapiens) (UniProt P08631); experiment: Inhibition of HCK relative to control; details: concentration not given here
[21] = target: Cytoplasmic tyrosine-protein kinase BMX (Homo sapiens) (UniProt P51813); experiment: Inhibition of BMX relative to control; details: concentration not given here
Ephrin type-A receptor 8 = Ephrin type-A receptor 8 (Homo sapiens, UniProt P29322); experiment: (§2) Inhibition of EPHA8 relative to control
[22] = target: Ephrin type-A receptor 8 (Homo sapiens) (UniProt P29322); experiment: as §2; details: concentration not given here
[23] = target: Receptor tyrosine-protein kinase erbB-4 (Homo sapiens, UniProt Q15303); experiment: Inhibition of HER4 relative to control; details: concentration not given here
[24] = target: Proto-oncogene tyrosine-protein kinase Src (Homo sapiens, UniProt P12931); experiment: Inhibition of SRC relative to control; details: concentration not given here
[25] = target: Platelet-derived growth factor receptor beta (Homo sapiens) (UniProt P09619); experiment: Inhibition of PDGFRbeta relative to control; details: concentration not given here
[26] = target: T2, Tyrosine-protein kinase BTK; experiment: Inhibition of human full-length BTK expressed in Sf9 cells using FAM-Srctide peptide as substrate preincubated for 60 mins measured after 60 mins by TR-FRET Assay
Summary of the method: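 The compound was pre-incubated with the kinase before the enzymatic reaction was started. IC50 values are averages of two or more determinations.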

[27] = AUC (0 to infinity) in mouse at 10 mg/kg, po; type: ADME, organism-based; design: time infinity, dose 10 mg/kg, route oral; details: plasma
[28] = target: Receptor tyrosine-protein kinase erbB-2 (Homo sapiens) (UniProt P04626); experiment: Inhibition of HER2 relative to control; details: concentration not given here
[29] = target: Phosphatidylinositol 4-phosphate 3-kinase C2 domain-containing subunit alpha (Homo sapiens) (UniProt O00443); experiment: Inhibition of PI3K-C2 alpha relative to control; details: concentration not given here
Mus musculus [30] = experiment: Antiarthritic activity in DBA/1 JBomTac mouse collagen-induced arthritis model assessed as inhibition of disease progression at 10 mg/kg, po qd measured on day 7 to 22; type: functional, organism-based; design: dose 10 mg/kg; summary of the method: as §1
[31] = Oral bioavailability in mouse at 10 mg/kg; type: ADME, organism-based; details: in vivo
Summary of the method: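 Mouse pharmacokinetics from single dosing at 2 mg/kg iv and 10 mg/kg po. The study derived AUC, T1/2, clearance, Vss, Tmax, Cmax and oral bioavailability (%F) from the paired iv and po arms.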

T2 sequence (Q06187 whole entry): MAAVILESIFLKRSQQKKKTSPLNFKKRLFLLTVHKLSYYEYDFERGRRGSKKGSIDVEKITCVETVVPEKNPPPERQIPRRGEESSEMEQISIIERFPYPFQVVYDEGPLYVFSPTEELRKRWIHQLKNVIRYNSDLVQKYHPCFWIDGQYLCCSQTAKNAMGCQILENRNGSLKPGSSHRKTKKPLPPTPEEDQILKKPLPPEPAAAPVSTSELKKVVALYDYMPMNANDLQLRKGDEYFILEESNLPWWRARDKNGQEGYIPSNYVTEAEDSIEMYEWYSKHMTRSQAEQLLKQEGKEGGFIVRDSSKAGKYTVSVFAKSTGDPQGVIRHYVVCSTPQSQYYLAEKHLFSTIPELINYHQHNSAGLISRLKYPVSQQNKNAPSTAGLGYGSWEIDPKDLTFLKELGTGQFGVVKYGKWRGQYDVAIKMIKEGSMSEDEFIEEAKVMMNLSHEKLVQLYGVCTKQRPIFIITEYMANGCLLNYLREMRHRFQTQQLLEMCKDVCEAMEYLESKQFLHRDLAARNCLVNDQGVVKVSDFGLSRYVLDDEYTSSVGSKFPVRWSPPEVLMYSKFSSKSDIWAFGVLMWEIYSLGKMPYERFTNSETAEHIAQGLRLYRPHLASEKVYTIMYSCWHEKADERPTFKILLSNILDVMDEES
Chain of Tyrosine-protein kinase HCK (Homo sapiens) (P08631 2-526 limits assumed): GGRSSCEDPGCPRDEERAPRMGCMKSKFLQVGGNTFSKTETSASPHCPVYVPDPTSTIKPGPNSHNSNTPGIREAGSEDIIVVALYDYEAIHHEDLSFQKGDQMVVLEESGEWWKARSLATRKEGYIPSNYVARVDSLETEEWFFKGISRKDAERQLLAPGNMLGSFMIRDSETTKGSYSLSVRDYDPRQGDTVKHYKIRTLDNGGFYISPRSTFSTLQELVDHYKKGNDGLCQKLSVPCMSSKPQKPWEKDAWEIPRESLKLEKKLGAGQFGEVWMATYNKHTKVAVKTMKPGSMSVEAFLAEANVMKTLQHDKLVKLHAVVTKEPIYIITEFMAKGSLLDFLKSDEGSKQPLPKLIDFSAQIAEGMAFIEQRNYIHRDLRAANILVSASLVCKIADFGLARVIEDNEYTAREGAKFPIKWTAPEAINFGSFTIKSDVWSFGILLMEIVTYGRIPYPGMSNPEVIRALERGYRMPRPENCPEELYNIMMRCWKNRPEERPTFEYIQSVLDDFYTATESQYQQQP
Chain of Cytoplasmic tyrosine-protein kinase BMX (Homo sapiens) (P51813 whole entry): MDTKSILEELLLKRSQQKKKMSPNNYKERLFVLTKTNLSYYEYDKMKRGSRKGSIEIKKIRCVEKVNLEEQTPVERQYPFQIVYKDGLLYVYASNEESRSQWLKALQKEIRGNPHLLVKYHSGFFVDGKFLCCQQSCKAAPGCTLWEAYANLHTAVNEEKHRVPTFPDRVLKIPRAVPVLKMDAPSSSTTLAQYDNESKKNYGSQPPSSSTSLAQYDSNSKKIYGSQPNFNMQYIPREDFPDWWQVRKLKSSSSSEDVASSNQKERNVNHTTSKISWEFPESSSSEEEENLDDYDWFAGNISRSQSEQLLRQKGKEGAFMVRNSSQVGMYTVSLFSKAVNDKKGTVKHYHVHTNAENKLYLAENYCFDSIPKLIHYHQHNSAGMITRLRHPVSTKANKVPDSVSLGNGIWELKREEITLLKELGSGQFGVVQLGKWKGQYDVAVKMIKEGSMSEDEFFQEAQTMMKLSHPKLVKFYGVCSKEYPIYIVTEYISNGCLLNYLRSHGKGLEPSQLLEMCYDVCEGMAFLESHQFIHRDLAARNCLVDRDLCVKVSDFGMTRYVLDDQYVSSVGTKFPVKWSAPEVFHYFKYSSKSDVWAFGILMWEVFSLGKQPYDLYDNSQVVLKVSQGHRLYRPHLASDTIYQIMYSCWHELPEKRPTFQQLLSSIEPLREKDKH
Chain of Mitogen-activated protein kinase 3 (Homo sapiens) (P27361 whole entry): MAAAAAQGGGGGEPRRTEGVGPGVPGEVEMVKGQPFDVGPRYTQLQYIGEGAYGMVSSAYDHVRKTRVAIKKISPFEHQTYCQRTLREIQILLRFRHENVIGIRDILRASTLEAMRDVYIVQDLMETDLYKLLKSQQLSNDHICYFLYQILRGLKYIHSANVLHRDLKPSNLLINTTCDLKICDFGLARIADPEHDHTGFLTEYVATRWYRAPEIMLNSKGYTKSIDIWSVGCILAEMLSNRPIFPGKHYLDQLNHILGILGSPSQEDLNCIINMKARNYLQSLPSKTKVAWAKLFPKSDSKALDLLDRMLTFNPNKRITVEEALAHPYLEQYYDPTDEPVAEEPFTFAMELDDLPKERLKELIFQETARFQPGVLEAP
Chain of RAC-alpha serine/threonine-protein kinase (Homo sapiens) (P31749 whole entry): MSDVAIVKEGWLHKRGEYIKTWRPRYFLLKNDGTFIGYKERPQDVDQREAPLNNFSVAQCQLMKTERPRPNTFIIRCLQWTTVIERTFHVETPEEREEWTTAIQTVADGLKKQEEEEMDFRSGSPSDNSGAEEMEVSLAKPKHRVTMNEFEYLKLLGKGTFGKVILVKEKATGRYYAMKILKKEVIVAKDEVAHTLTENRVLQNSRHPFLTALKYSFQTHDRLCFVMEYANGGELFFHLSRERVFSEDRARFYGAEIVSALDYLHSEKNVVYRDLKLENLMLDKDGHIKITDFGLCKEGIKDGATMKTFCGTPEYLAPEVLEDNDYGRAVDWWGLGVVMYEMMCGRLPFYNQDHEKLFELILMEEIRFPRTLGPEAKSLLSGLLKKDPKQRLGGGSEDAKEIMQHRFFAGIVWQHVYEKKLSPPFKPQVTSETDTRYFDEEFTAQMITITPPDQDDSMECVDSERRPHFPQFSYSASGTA
Chain of Serine/threonine-protein kinase TBK1 (Homo sapiens) (Q9UHD2 whole entry): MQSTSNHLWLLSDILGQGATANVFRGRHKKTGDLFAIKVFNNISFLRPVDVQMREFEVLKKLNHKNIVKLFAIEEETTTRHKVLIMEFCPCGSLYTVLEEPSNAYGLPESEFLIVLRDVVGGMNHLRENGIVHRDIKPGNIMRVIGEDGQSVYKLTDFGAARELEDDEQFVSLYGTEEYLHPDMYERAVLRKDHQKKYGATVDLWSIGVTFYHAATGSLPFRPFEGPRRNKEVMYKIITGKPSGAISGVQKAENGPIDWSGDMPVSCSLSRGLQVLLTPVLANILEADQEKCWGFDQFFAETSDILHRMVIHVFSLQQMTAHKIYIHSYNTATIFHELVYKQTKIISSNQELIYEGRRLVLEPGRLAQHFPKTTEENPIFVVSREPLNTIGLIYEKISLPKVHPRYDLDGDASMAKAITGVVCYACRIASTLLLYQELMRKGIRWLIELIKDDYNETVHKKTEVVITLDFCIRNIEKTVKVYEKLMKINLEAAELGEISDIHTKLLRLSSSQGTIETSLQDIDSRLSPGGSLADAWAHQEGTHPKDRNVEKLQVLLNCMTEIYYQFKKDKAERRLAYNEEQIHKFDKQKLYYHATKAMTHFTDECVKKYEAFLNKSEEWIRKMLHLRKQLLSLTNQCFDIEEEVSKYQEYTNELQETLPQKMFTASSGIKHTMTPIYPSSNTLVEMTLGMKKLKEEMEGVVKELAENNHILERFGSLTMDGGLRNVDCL
Chain of Tyrosine-protein kinase JAK3 (Homo sapiens) (P52333 whole entry): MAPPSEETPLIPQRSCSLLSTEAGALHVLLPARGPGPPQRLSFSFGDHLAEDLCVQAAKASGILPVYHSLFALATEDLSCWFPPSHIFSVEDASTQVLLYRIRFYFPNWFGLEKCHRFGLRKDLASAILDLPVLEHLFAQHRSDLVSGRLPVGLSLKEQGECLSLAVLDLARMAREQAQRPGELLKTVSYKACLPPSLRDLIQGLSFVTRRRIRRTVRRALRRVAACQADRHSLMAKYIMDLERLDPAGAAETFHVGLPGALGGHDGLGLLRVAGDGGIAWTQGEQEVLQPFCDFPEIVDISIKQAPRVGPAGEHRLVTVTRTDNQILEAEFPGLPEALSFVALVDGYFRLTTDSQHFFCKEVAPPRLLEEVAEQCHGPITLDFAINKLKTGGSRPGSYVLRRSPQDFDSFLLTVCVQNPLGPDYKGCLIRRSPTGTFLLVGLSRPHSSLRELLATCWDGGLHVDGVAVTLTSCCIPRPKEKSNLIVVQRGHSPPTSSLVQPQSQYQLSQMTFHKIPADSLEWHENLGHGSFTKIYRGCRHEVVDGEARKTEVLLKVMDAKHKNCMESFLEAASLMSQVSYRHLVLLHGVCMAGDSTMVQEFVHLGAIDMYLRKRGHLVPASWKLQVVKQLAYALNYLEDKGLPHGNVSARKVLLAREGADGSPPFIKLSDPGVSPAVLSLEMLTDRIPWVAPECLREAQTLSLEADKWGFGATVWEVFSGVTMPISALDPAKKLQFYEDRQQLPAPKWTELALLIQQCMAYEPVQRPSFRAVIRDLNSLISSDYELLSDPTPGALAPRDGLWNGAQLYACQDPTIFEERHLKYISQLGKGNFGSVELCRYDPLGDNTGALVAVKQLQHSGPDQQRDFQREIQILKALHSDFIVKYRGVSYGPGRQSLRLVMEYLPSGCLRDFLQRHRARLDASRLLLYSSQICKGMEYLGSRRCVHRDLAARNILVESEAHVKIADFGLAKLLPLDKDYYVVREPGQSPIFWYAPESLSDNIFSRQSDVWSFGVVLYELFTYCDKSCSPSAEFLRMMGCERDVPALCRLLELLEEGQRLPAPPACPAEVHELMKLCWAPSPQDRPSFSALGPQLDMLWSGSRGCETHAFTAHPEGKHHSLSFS

Cc1ccccc1Nc1nc2cc(F)c(N(C)C(=O)/C=C/CN(C)C)cc2n2cncc12
inhibition [1]: 13% | inhibition [2]: 4% | EC50 [3]: > 10000 nM | inhibition [4]: -5% | AUC(0-inf) [5]: 510 ng·h/mL | inhibition [6]: 9% | inhibition [7]: 8% | inhibition [8]: -4% | inhibition [9]: 4% | half-life [10]: 2 h | Activity (Mus musculus [11]): Active | inhibition [12]: 1% | IC50 [13]: 48 nM | inhibition [14]: 5% | inhibition [15]: 65% | inhibition [16]: 8% | inhibition [17]: 0% | IC50 [18]: 16 nM | inhibition ([18]; concentration not given here): 109% | Activity (Mus musculus [19]): Active | inhibition [20]: 5% | inhibition [21]: 100% | IC50 (Ephrin type-A receptor 8): 434 nM | inhibition [22]: 54% | inhibition [23]: 101% | inhibition [24]: 43% | inhibition [25]: 2% | IC50 [26]: 0.7 nM | AUC(0-inf) [27]: 876 ng·h/mL | inhibition [28]: 19% | inhibition [29]: 0% | Activity (Mus musculus [30]): Active | bioavailability [31]: 34%
